Experimental data published in ChEMBL document CHEMBL3244318, “Prostaglandins and congeners. 14. Synthesis and bronchodilator activity of dl-16,16-trimethyleneprostaglandins” (1977).
Active and inactive are the calls of the source. No cut-off for these calls is given here.

What was measured:
Cavia porcellus [1] = assay: Bronchodilatory activity in iv dosed Hartley guinea pig assessed as inhibition of serotonin-induced constriction compound of total 3 to 4 doses at 15 mins interval starting first dose 2 mins post challenge; assay type: functional
In short: (§1)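 Ventilated, curarized guinea pigs received repeated 12-s IV spasmogen injections every 5 min, tuned to a 20-50 cm water rise in tracheal pressure. Three or four logarithmically spaced IV doses were given over 1 min, at 15-min intervals, with at least four animals per spasmogen. ED50 is the dose giving -50% spasm variation, taken from a semilog regression. When -50% was not reached, ED50 is reported as greater than the top dose.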

Cavia porcellus [2] = assay: Bronchodilatory activity in iv dosed Hartley guinea pig assessed as inhibition of histamine-induced constriction compound of total 3 to 4 doses at 15 mins interval starting first dose 2 mins post challenge; assay type: functional; in short: as §1
Cavia porcellus [3] = assay: Bronchodilatory activity in iv dosed Hartley guinea pig assessed as inhibition of acetylcholine-induced constriction at 3.2 mg/kg, iv of total 3 to 4 doses at 15 mins interval starting 2 mins post challenge; assay type: functional
In short: (§2)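 Artificially ventilated, curarized guinea pigs. Spasmogen was given IV in 12-s injections every 5 min, adjusted to raise tracheal pressure by 20-50 cm water. After three similar control spasms, drug was infused IV over 1 min. Sodium salts were given in water and esters in 10% aqueous ethanol. Read-out was % variation of spasm amplitude versus control, in at least four animals per spasmogen.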

Cavia porcellus [4] = assay: Bronchodilatory activity in iv dosed Hartley guinea pig assessed as inhibition of acetylcholine-induced constriction compound of total 3 to 4 doses at 15 mins interval starting first dose 2 mins post challenge; assay type: functional; in short: as §1
Cavia porcellus [5] = assay: Bronchodilatory activity in iv dosed Hartley guinea pig assessed as inhibition of serotonin-induced constriction at 3.2 mg/kg, iv of total 3 to 4 doses at 15 mins interval starting 2 mins post challenge; assay type: functional; in short: as §2
Cavia porcellus [6] = assay: Bronchodilatory activity in iv dosed Hartley guinea pig assessed as inhibition of histamine-induced constriction at 3.2 mg/kg, iv of total 3 to 4 doses at 15 mins interval starting 2 mins post challenge; assay type: functional; in short: as §2
Canis familiaris = assay: Bronchodilatory activity in anesthetized dog assessed as inhibition of pilocarpine-induced bronchospasms compound administered through aerosol 15 mins post challenge measured up to 1 hr; assay type: functional, organism-based; details: Canis lupus familiaris
[7] = Cavia porcellus, Hartley, iv, read-out: ED50

SMILES	ED50 (Cavia porcellus [1])	ED50 (Cavia porcellus [2]; [7])	inhibition in vivo at 3.2 mg/kg (Cavia porcellus [3])	inhibition in vivo at 3.2 mg/kg (Cavia porcellus [5])	inhibition in vivo at 3.2 mg/kg (Cavia porcellus [6])	further results
CCCCC1([C@H](O)/C=C/C2CCC(=O)[C@@H]2C/C=C\CCCC(=O)OCC)CCC1 (mixture of isomers)	135 µg/kg	221 µg/kg	–	–	–	–
CCCCC1([C@H](O)/C=C/C2CCC(=O)[C@@H]2CCCCCCC(=O)OCC)CCC1 (mixture of isomers)	409 µg/kg	15.1 µg/kg	–	–	–	–
CCCCC1([C@H](O)/C=C/C2CCC(=O)[C@@H]2CCCCCCCCC(=O)OCC)CCC1 (mixture of isomers)	4380 µg/kg	6210 µg/kg	< 50%	–	–	–
CCCCC1([C@@H](O)/C=C/C2CCC(=O)[C@@H]2CCCCCCC(=O)O)CCC1 (mixture of isomers)	20.3 µg/kg	13.9 µg/kg	< 50%	–	–	–
CCCCC1([C@H](O)/C=C/C2CCC(=O)[C@@H]2C/C=C\CCCC(=O)O)CCC1 (mixture of isomers)	7.67 µg/kg	2.2 µg/kg	–	–	–	ED50 (Cavia porcellus [4]; [7]): 24.2 µg/kg
CCCCC1([C@@H](O)/C=C/C2CCC(=O)[C@@H]2CCCCCCCC(=O)O)CCC1 (mixture of isomers)	–	–	< 50%	< 50%	< 50%	–
CCCCC1([C@H](O)/C=C/C2CCC(=O)[C@@H]2CCCCCCCCC(=O)O)CCC1 (mixture of isomers)	–	–	< 50%	< 50%	< 50%	–
CCCCC1([C@@H](O)/C=C/C2CCC(=O)[C@@H]2CCCCCCCC(=O)OCC)CCC1 (mixture of isomers)	–	–	< 50%	< 50%	< 50%	–
CCCCC1([C@H](O)/C=C/C2CCC(=O)[C@@H]2CCCCCC(=O)O)CCC1 (mixture of isomers)	32 µg/kg	32 µg/kg	–	–	–	ED50 (Cavia porcellus [4]; [7]): 320 µg/kg
CCCCC1([C@@H](O)/C=C/C2CCC(=O)[C@@H]2CCCCSCC(=O)OCC)CCC1 (mixture of isomers)	–	> 672 µg/kg	< 50%	< 50%	–	–
CCCCC1([C@H](O)/C=C/C2CCC(=O)[C@@H]2CCCCCC(=O)OCC)CCC1 (mixture of isomers)	–	–	< 50%	< 50%	< 50%	–
CCCCC1([C@H](O)/C=C/C2CCC(=O)[C@@H]2CCCCCCC(=O)O)CCC1 (mixture of isomers)	–	2.4 µg/kg	–	–	–	ED50 (Cavia porcellus [4]; Cavia porcellus, Hartley, iv): 47.8 µg/kg
CCCCC1([C@@H](O)/C=C/C2[C@H](O)CC(=O)[C@@H]2CCCCCCC(=O)O)CCC1 (mixture of isomers)	43.9 µg/kg	17 µg/kg	–	–	–	ED50 (Cavia porcellus [4]; [7]): 30 µg/kg; inhibition (Canis familiaris): Active
CCCCC1([C@H](O)/C=C/C2CCC(=O)[C@@H]2CCCCSCC(=O)OCC)CCC1 (mixture of isomers)	300 µg/kg	30 µg/kg	–	–	–	ED50 (Cavia porcellus [4]; [7]): 909 µg/kg
CCCCC1([C@@H](O)/C=C/C2CCC(=O)[C@@H]2CCCCC(C)(C)CC(=O)O)CCC1 (mixture of isomers)	–	–	< 50%	< 50%	< 50%	–
CCCC1([C@H](O)/C=C/C2[C@H](O)CC(=O)[C@@H]2C/C=C\CCCC(=O)O)CCC1 (mixture of isomers)	3 µg/kg	–	–	–	–	ED50 (Cavia porcellus [2]): 0.0979 µg/kg; ED50 (Cavia porcellus [4]; [7]): 3 µg/kg
CCCCC1([C@@H](O)/C=C/C2CCC(=O)[C@@H]2CCCCSCC(=O)O)CCC1 (mixture of isomers)	–	606 µg/kg	< 50%	< 50%	–	–

SMILES	ED50 (Cavia porcellus [1])	ED50 (Cavia porcellus [2]; [7])	inhibition in vivo at 3.2 mg/kg (Cavia porcellus [3])	inhibition in vivo at 3.2 mg/kg (Cavia porcellus [5])	inhibition in vivo at 3.2 mg/kg (Cavia porcellus [6])	further results
CCCCC1([C@@H](O)/C=C/C2CCC(=O)[C@@H]2CCCCC(C)(C)CC(=O)OCC)CCC1 (mixture of isomers)	–	–	< 50%	< 50%	< 50%	–
CCCCC1([C@@H](O)/C=C/C2CCC(=O)[C@@H]2CCCCCCC(=O)OCC)CCC1 (mixture of isomers)	–	32 µg/kg	–	–	–	ED50 (Cavia porcellus [4]; [7]): 2.06 µg/kg
CCCCC1([C@@H](O)/C=C/C2CCC(=O)[C@@H]2CCCCCCCCC(=O)OCC)CCC1 (mixture of isomers)	–	–	< 50%	< 50%	< 50%	–
CCCCC[C@H](O)/C=C/[C@H]1[C@H](O)CC(=O)[C@@H]1CCCCCCC(=O)O [ALPROSTADIL]	1.07 µg/kg	0.7 µg/kg	–	–	–	ED50 (Cavia porcellus [4]): 3.3 µg/kg; inhibition (Canis familiaris): Active
CCCCC1([C@H](O)/C=C/C2[C@H](O)CC(=O)[C@@H]2CCCCCCC(=O)O)CCC1 (mixture of isomers)	1.26 µg/kg	–	–	–	–	ED50 (Cavia porcellus [2]): 0.555 µg/kg; ED50 (Cavia porcellus [4]; [7]): 1.45 µg/kg; inhibition (Canis familiaris): Active
CCCCC1([C@H](O)/C=C/C2CCC(=O)[C@@H]2CCCCC(C)(C)CC(=O)OCC)CCC1 (mixture of isomers)	–	–	< 50%	< 50%	< 50%	–
CCCCC1([C@@H](O)/C=C/C2CCC(=O)[C@@H]2CCCCCCCCC(=O)O)CCC1 (mixture of isomers)	–	–	< 50%	< 50%	< 50%	–
CCCCC1([C@@H](O)/C=C/C2CCC(=O)[C@@H]2C/C=C\CCCC(=O)O)CCC1 (mixture of isomers)	–	–	< 50%	–	< 50%	–
CCCCC1([C@H](O)/C=C/C2CCC(=O)[C@@H]2CCCCSCC(=O)O)CCC1 (mixture of isomers)	171 µg/kg	91.2 µg/kg	< 50%	–	–	–
CCCC1([C@@H](O)/C=C/C2[C@H](O)CC(=O)[C@@H]2C/C=C\CCCC(=O)O)CCC1 (mixture of isomers)	265 µg/kg	46.7 µg/kg	< 50%	–	–	–
CCCCC1([C@H](O)/C=C/C2[C@H](O)CC(=O)[C@@H]2C/C=C\CCCC(=O)O)CCC1 (mixture of isomers)	2.51 µg/kg	1.54 µg/kg	–	–	–	ED50 (Cavia porcellus [4]; [7]): 1.06 µg/kg
CCCCC1([C@H](O)/C=C/C2CCC(=O)[C@@H]2CCCCCCCC(=O)OCC)CCC1 (mixture of isomers)	–	–	< 50%	< 50%	< 50%	–
CCCCC1([C@@H](O)/C=C/C2CCC(=O)[C@@H]2C/C=C\CCCC(=O)OCC)CCC1 (mixture of isomers)	–	–	< 50%	< 50%	< 50%	–
CCCCC1([C@H](O)/C=C/C2CCC(=O)[C@@H]2CCCCC(C)(C)CC(=O)O)CCC1 (mixture of isomers)	–	–	< 50%	< 50%	< 50%	–
CCCCC1([C@@H](O)/C=C/C2[C@H](O)CC(=O)[C@@H]2C/C=C\CCCC(=O)O)CCC1 (mixture of isomers)	305 µg/kg	48.4 µg/kg	–	–	–	ED50 (Cavia porcellus [4]; [7]): 32 µg/kg
CCCCC1([C@H](O)/C=C/C2CCC(=O)[C@@H]2CCCCCCCC(=O)O)CCC1 (mixture of isomers)	–	–	< 50%	< 50%	< 50%	–
